# Data published in ChEMBL document CHEMBL1132358, “Virtual combinatorial syntheses and computational screening of new potential anti-herpes compounds” (J Med Chem, 1999).
# Tested on: Vero
# Assay: Anti-Herpes simplex virus type-1 activity in vero cells using plaque inhibition assay
# Assay type: functional, cell-based, Chlorocebus sabaeus
# Settings: Chlorocebus sabaeus, Vero
# In short: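 Plaque-reduction assay with HSV-1 McIntyre strain (titrated suspension) on confluent Vero monolayers. Cells infected with 100 PFU in MEM and adsorbed 2 h at 37 °C. Inoculum then replaced with MEM containing 0.2% γ-globulin plus serial concentrations of compound. Untreated infected wells served as CPE controls; CPE completed 1–2 days post-infection. Result given as IC50.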
row,Compound,IC50
1,Nc1nc(N)c2nc(CO)cnc2n1,160 nM
2,Cc1cn([C@H]2C[C@H](O)[C@@H](CO)O2)c(=O)[nH]c1=O [DOXRIBTIMINE],400 nM
3,O=C(CN1CCNCC1)N1CCCC1,600 nM
4,O=C(O)C1=C(C(=O)Oc2ccc(F)cc2F)CCC1,1400 nM
5,O=C(O)c1n[nH]nc1C(=O)O,5000 nM
6,OC[C@H]1O[C@@H](n2cnc3cncnc32)[C@H](O)[C@@H]1O [NEBULARINE],600 nM
7,O=c1[nH]cnc2c1ncn2[C@@H]1O[C@H](CO)[C@@H](O)[C@H]1O [INOSINE],230 nM
8,O=C(O)CCCCC(=O)O [ADIPIC ACID],400 nM
9,O=C1CN(/N=C/c2ccc([N+](=O)[O-])o2)C(=O)N1 [NITROFURANTOIN],900 nM
10,Nc1ncnc2c1ncn2[C@@H]1O[C@H](CO)C[C@H]1O [CORDYCEPIN],500 nM
11,O=C1NC(=O)C([N+](=O)[O-])C(=O)N1,1700 nM
12,Cc1cn([C@@H]2O[C@H](CO)[C@@H](O)[C@H]2O)c(=O)nc1N,60 nM
13,O=C(O)C1=C(C(=O)Nc2c(F)cccc2F)CCC1,900 nM
14,O=C(O)C1=C(C(=O)Oc2ccc(F)c(F)c2F)CCC1,1800 nM
15,Cc1cc(=O)oc2cc(OCC(=O)O)ccc12,70 nM
16,O=C(O)CCC(=O)O [SUCCINIC ACID],1300 nM
17,Cc1noc(C)c1[N+](=O)[O-],900 nM
18,O=C(O)C1=C(C(=O)Nc2ccc(F)c(F)c2F)CCC1,900 nM
19,O=c1ccn([C@H]2C[C@H](O)[C@@H](CO)O2)c(=O)[nH]1 [DEOXYURIDINE],2200 nM
20,O=C(O)C1=C(C(=O)Nc2cccc(F)c2F)CCC1,900 nM

# Same assay, conditions: vero
row,Compound,IC50
1,Cc1cn([C@H]2C[C@H](O)[C@@H](CO)O2)c(=O)[nH]c1=O [DOXRIBTIMINE],300 nM
